Reference: ChEMBL document CHEMBL2440065, “Identification of a novel benzoxazolone derivative as a selective, orally active 18 kDa translocator protein (TSPO) ligand” (J Med Chem, 2013)
≈ marks a conversion by molar mass, not a printed value. Calls of active or inactive are those of the source. No cut-off for these calls is given here.

Assays:
[1] = Solubility of the compound at pH 2.5 by HPLC analysis; type: physicochemical; details: buffer
Method in brief: (§1)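 Compound (1 mg) shaken in 0.4 mL buffered solution at pH 7.4 or pH 2.5, then centrifuged; dissolved compound in the supernatant quantified by HPLC.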

[2] = Solubility of the compound at pH 7.4 by HPLC analysis; type: physicochemical; details: buffer; method in brief: as §1
Translocator protein = Translocator protein (Rattus norvegicus, UniProt P16257); experiment: Displacement of [3H]PK11195 from Sprague-Dawley rat kidney TSPO after 1 hr by liquid scintillation counting analysis
Translocator protein, sequence (P16257 whole entry, looked up): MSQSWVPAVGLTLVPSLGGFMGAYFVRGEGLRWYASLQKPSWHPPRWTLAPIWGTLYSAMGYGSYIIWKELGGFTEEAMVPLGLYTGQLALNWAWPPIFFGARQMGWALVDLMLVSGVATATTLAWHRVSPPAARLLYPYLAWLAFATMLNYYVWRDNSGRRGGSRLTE

Rattus norvegicus [3] = species: Rattus norvegicus; experiment: Displacement of [3H]flumazenil from Sprague-Dawley rat cerebral cortex CBR at 10 uM after 1 hr by liquid scintillation counting analysis; type: tissue-based
[4] = Metabolic stability in rat liver S9 fraction assessed as compound remaining at 1 uM after 30 mins in presence of NADPH; type: ADME, subcellular; details: read-out: Stability
CYP2C19 = CYP2C19 (Homo sapiens, UniProt P33261); experiment: Inhibition of CYP2C19 (unknown origin) at 1 uM; type: ADME
CYP2C19, sequence (P33261 whole entry): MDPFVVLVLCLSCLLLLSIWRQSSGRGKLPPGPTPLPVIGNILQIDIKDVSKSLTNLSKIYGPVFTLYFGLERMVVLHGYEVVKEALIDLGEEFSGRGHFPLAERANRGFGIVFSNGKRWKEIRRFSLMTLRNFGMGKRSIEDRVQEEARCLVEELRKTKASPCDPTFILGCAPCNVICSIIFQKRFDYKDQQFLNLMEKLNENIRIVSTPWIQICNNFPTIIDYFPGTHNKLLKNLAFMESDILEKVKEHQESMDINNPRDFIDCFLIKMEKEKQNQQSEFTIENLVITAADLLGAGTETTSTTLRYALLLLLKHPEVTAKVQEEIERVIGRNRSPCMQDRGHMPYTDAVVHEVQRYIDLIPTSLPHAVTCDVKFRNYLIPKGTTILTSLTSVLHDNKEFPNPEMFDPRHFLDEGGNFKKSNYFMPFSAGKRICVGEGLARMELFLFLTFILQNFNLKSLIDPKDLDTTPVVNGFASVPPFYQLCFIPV

[5] = Displacement of [3H]batrachotoxin from rat brain sodium channel site 2; type: tissue-based
Rattus norvegicus [6] = species: Rattus norvegicus; experiment: Displacement of [3H]batrachotoxin from rat brain sodium channel site 2 at 10 uM relative to control; type: tissue-based
Rattus norvegicus [7] = experiment: Anxiolytic-like activity in Sprague-Dawley rat vogel conflict model at 3 mg/kg, po after 1 hr; type: functional, organism-based; parameters: dose 3 mg/kg
[8] = Solubility of the compound at pH 6.8; type: physicochemical; details: buffer
Method in brief: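 Solubility measured in pH 6.8 buffer containing bile acids; compound tested as free base and as HCl salt.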

Row | SMILES | solubility [1] [µg/mL] | solubility [2] [µg/mL] | Ki (Translocator protein) [nM] | inhibition (Rattus norvegicus [3]) [%] | remaining at 0.5 h, 1 µM [4] [%] | further results
1 | CN(C(=O)Cn1c(=O)oc2ccc(-c3ccc(OC(F)(F)F)cc3)cc21)c1ccccc1 | < 1 | < 1 |  |  |  | 
2 | CN(C(=O)Cn1c(=O)oc2ccc(-c3ccccc3)cc21)c1cccnc1 | 180 (≈ 501 µM) |  |  |  |  | IC50 [5]: > 1000 nM
3 | CN(C(=O)Cn1c(=O)oc2ccc(-c3ccc(OC(F)(F)F)cc3)cc21)c1cccnc1 [listing 1 of 2 here] |  |  |  | 0 |  | inhibition (Rattus norvegicus [6]): 108%; Activity (Rattus norvegicus [7]): Active
4 | CN(C(=O)Cn1c(=O)oc2ccc(-c3ccc(OC(F)(F)F)cc3)cc21)c1cccnc1 [listing 2 of 2 here] | 4 (≈ 9.02 µM) | < 1 | 4.9 |  | 32 | solubility [8]: 20 µg/mL (≈ 45.1 µM); IC50 [5]: 700 nM
5 | CN(C(=O)Cn1c(=O)oc2ccc(-c3cccnc3)cc21)c1ccc(OC(F)(F)F)cc1 |  |  | 26 | 0 |  | IC50 [5]: > 1000 nM
6 | CN(C(=O)Cn1c(=O)oc2ccc(-c3cccnc3)cc21)c1ccccc1 |  | 5 (≈ 13.9 µM) |  |  |  | 
7 | COc1ccc(N(C)C(=O)Cn2c(=O)oc3ccc(-c4ccncc4)cc32)cc1 | 130 (≈ 334 µM) | < 1 | 17 | 2 | 47 | 

The next lines start with results.

Row | solubility [1] [µg/mL] | solubility [2] [µg/mL] | Ki (Translocator protein) [nM] | inhibition (Rattus norvegicus [3]) [%] | remaining at 0.5 h, 1 µM [4] [%] | SMILES | further results
8 | 730 (≈ 2030 µM) | 1 (≈ 2.78 µM) |  |  |  | CN(C(=O)Cn1c(=O)oc2ccc(-c3ccncc3)cc21)c1ccccc1 | 
9 |  |  | 23 |  |  | CN(C(=O)Cn1c(=O)oc2ccc(-c3ccncc3)cc21)c1ccc(OC(F)(F)F)cc1 | 
10 | < 1 | < 1 |  |  |  | CN(C(=O)Cn1c(=O)oc2ccc(-c3ccc(C(F)(F)F)cc3)cc21)c1ccccc1 | 
11 |  |  | 4.4 | 21 | 0 | CCN(C(=O)Cn1c(=O)oc2ccc(-c3cccnc3)cc21)c1ccccc1 | 
12 | 3 (≈ 8.35 µM) | 1 (≈ 2.78 µM) |  |  |  | CN(C(=O)Cn1c(=O)oc2ccc(-c3ccccc3)cc21)c1ccccn1 | 
13 | > 1000 | 3 (≈ 7.02 µM) | 6.6 | 0 | 35 | CN(C(=O)Cn1c(=O)oc2ccc(-c3ccncc3)cc21)c1ccc(C(F)(F)F)cc1 | inhibition at 1 µM (CYP2C19): 73%
14 | 860 (≈ 2300 µM) | 2 (≈ 5.36 µM) | 3 | 5 | 24 | CCN(C(=O)Cn1c(=O)oc2ccc(-c3ccncc3)cc21)c1ccccc1 | inhibition at 1 µM (CYP2C19): 71%
15 | 1 (≈ 2.79 µM) |  |  |  |  | CN(C(=O)Cn1c(=O)oc2ccc(-c3ccccc3)cc21)c1ccccc1 | 
16 | < 1 | < 1 | 9.8 | 6 | 24 | CN(C(=O)Cn1c(=O)oc2ccc(-c3ccc(C(F)(F)F)cc3)cc21)c1cccnc1 | 
17 |  |  | 19 | 0 | 9 | COc1ccc(N(C)C(=O)Cn2c(=O)oc3ccc(-c4cccnc4)cc32)cc1 | 
